{
  "source": "paper PMC3213326",
  "about": "(Molecular cancer therapeutics, 2011)",
  "key": {"leukemia cell lines": {"test_system": "leukemia cell lines", "experiment": "NCI-60 panel screen, leukemia lines", "format": "cell-based, human", "settings": "10 µM"}, "[1]": {"test_system": "NCI-60 panel of human cancer cell lines", "experiment": "NCI-60 panel screen", "format": "cell-based", "settings": "10 µM"}, "[2]": {"test_system": "KM12 colon cancer cell line", "experiment": "NCI-60 panel screen, KM12", "format": "cell-based, human", "settings": "10 µM, cell line highly expressing KLF5"}, "KLF5 [3]": {"test_system": "KLF5", "experiment": "Western blot of endogenous KLF5 levels in IEC-6 cells", "format": "cell-based, rat", "settings": "wide range of concentrations"}, "EGR1": {"test_system": "EGR1", "experiment": "Western blot of EGR1 in DLD-1 cells", "format": "cell-based, human", "settings": "DLD-1, 10 µM, 24 h", "in_short": "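DLD-1 cells were seeded at 2 × 10⁵ per well in 1 ml medium. At 24 h after seeding they were given test compound in DMSO or DMSO alone for 24 h. Lysates were made in Laemmli buffer, separated by polyacrylamide gel electrophoresis and transferred to nitrocellulose. Membranes were probed with rabbit anti-EGR1, and scanned films were quantified by densitometry.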"}, "DLD-1 cells": {"test_system": "DLD-1 cells", "experiment": "Cell viability assay", "format": "cell-based, human", "settings": "48 h; for effect on proliferation of DLD-1 cells: various concentrations", "in_short": "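DLD-1 cells were plated at 10⁴ per well in 96-well plates. They were dosed at once with increasing concentrations of test compound in DMSO (final 0.4%) or with DMSO alone. After 48 h, viability was read by Cell-Titer Glo luminescence. The DMSO control was set to 100%. Runs were done in triplicate, and IC50 came from a nonlinear sigmoidal dose-response fit.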"}, "KLF5 [4]": {"test_system": "KLF5", "experiment": "Western blot of endogenous KLF5 protein levels in DLD-1 cells", "format": "cell-based, human", "settings": "24 h; for effect on endogenous KLF5 levels: DLD-1, 10 µM", "in_short": "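DLD-1 cells were seeded at 2 × 10⁵ per well in 1 ml medium. At 24 h after seeding they were treated with 5 or 10 µM test compound in DMSO, or with DMSO alone, for 24 h. Cells were lysed in Laemmli buffer, run on polyacrylamide gel and transferred to nitrocellulose. Blots were probed with rabbit polyclonal anti-KLF5 (residues 95–111) and mouse monoclonal anti-β-actin, and scanned films were quantified by densitometry.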"}},
  "data": [
    {"molecule": "CN(C(=O)COC(=O)/C=C/c1cccc([N+](=O)[O-])c1)C1CCS(=O)(=O)C1", "note": "(stereo not shown) [CID 5951923]", "values": [
      {"measurement": "inhibition of leukemia cell lines", "setting": "leukemia cell lines", "result": "inhibition in a number of leukemia cell lines"},
      {"measurement": "potency of inhibition in NCI-60 panel", "setting": "[1]", "result": "potency was weak"},
      {"measurement": "inhibition of KM12 colon cancer cell line", "setting": "[2]", "result": "poor inhibition"},
      {"measurement": "effect on endogenous KLF5 levels in IEC-6 cells", "setting": "KLF5 [3]", "result": "neither CIDs 4395011 nor 5951923 reduced endogenous KLF5 levels"},
      {"measurement": "effect on EGR1", "setting": "EGR1", "result": "downregulated EGR1"},
      {"measurement": "effect on proliferation of DLD-1 cells", "setting": "DLD-1 cells", "result": "inhibited proliferation of DLD-1 cells in a dose-dependent manner"}
    ]},
    {"molecule": "C[C@@H]1O[C@@H](O[C@H]2C[C@@H](O)[C@]3(CO)[C@H]4[C@H](O)C[C@]5(C)[C@@H](C6=CC(=O)OC6)CC[C@]5(O)[C@@H]4CC[C@]3(O)C2)[C@H](O)[C@H](O)[C@H]1O", "note": "[compound 439501]", "values": [
      {"measurement": "inhibitory effect on KLF5 levels relative to the other three tested compounds", "setting": "KLF5 [4]; DLD-1, 5 and 10 µM", "result": "more pronounced"},
      {"measurement": "effect on proliferation of DLD-1 cells", "setting": "DLD-1 cells", "result": "inhibited proliferation of DLD-1 cells in a dose-dependent manner"},
      {"measurement": "IC50", "setting": "DLD-1 cells; read-out: IC50 for DLD-1 proliferation (cell viability), Cell-Titer Glo", "result": 46, "unit": "nM"}
    ]},
    {"molecule": "CC1=CCCC2(C)C(CCC2(O)CN(CCc2cccs2)S(=O)(=O)c2cccs2)c2ccc(cc2C(=O)Cc2c(F)cccc2Cl)CC(O)CC1", "note": "(stereo not shown) [compound 4395011]", "values": [
      {"measurement": "effect on endogenous KLF5 levels in IEC-6 cells", "setting": "KLF5 [3]", "result": "neither CIDs 4395011 nor 5951923 reduced endogenous KLF5 levels"}
    ]},
    {"molecule": "CN(C(=O)CNC(=O)/C=C/c1cccc([N+](=O)[O-])c1)C1CCS(=O)(=O)C1", "note": "(stereo not shown) [compound 46931037]", "values": [
      {"measurement": "effect on endogenous KLF5 levels", "setting": "KLF5 [4]", "result": "similarly affect KLF5 protein levels"},
      {"measurement": "effect on EGR1", "setting": "EGR1", "result": "downregulated EGR1"}
    ]},
    {"molecule": "CN(C(=O)CNC(=O)/C=C/c1cccc(Cl)c1)C1CCS(=O)(=O)C1", "note": "(stereo not shown) [compound 46931043]", "values": [
      {"measurement": "effect on endogenous KLF5 levels", "setting": "KLF5 [4]", "result": "similarly affect KLF5 protein levels"}
    ]}
  ]
}
